Assay results: ChEMBL document CHEMBL1136812, “Structure-activity relationships of dimethindene derivatives as new M2-selective muscarinic receptor antagonists” (J Med Chem, 2003)

Legend:
Assay type in all cases: cell-based
[1] = biological target: Histamine H1 receptor (Homo sapiens, UniProt P35367); experiment: Compound was evaluated for binding affinity towards cloned human histamine H1 receptors stably expressed in CHO-K1 cells using [3H]mepyramine
Procedure, shortened: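 CHO-K1 membranes with stable human H1 receptor, 18 µg/mL final protein. […] Nonspecific binding with 0.1 mM terfenadine. Filtered and counted. Ki by Cheng-Prusoff. pKi mean ± SD, ≥3 experiments in duplicate.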

[2] = biological target: T1, Muscarinic acetylcholine receptor M2 (Homo sapiens, UniProt P08172); experiment: Binding affinity towards cloned human muscarinic acetylcholine receptor M2 stably expressed in CHO-K1 cells using [3H]N-methylscopolamine
T1 sequence (P08172 whole entry): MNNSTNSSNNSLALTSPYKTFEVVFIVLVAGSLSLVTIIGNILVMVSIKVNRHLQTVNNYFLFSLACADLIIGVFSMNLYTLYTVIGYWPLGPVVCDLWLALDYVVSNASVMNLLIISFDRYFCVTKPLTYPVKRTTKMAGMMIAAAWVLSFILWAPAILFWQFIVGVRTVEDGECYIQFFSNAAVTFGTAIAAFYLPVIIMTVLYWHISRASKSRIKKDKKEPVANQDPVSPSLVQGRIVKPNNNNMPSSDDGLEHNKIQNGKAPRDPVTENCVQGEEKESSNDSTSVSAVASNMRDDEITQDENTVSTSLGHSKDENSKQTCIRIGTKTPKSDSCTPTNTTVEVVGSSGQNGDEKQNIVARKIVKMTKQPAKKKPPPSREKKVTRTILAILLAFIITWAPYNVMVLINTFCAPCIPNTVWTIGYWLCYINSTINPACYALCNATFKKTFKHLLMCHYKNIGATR

[3] = biological target: T2, Muscarinic acetylcholine receptor M1 (Homo sapiens, UniProt P11229); experiment: Binding affinity towards cloned human muscarinic acetylcholine receptor M1 stably expressed in CHO-K1 cells using [3H]N-methylscopolamine
T2 sequence (P11229 whole entry): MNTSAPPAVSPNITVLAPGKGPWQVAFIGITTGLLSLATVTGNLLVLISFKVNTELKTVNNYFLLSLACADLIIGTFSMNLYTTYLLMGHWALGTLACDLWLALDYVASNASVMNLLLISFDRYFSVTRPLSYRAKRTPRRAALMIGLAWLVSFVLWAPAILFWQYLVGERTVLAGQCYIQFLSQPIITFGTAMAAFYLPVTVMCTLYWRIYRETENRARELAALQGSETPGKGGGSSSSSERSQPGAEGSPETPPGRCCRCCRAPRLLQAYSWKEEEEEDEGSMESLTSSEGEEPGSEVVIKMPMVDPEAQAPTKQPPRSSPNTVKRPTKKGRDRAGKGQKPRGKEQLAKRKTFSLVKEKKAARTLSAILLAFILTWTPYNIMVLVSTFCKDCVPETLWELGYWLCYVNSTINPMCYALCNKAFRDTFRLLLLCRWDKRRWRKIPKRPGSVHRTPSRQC

[4] = biological target: T3, Muscarinic acetylcholine receptor M4 (Homo sapiens, UniProt P08173); experiment: Binding affinity towards cloned human muscarinic acetylcholine receptor M4 stably expressed in CHO-K1 cells using [3H]N-methylscopolamine
T3 sequence (P08173 whole entry): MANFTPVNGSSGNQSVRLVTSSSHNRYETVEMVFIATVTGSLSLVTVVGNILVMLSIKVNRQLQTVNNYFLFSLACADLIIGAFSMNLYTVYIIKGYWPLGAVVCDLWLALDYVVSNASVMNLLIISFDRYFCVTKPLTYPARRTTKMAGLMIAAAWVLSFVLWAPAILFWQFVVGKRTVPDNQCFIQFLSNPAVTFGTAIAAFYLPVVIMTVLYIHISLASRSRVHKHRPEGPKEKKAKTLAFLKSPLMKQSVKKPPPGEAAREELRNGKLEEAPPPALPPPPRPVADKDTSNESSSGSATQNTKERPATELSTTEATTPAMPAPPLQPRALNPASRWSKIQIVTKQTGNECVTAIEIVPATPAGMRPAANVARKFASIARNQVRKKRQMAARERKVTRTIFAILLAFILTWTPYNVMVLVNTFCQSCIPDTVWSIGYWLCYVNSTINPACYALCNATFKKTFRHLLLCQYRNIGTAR

[5] = biological target: T4, Muscarinic acetylcholine receptor M5 (Homo sapiens, UniProt P08912); experiment: Binding affinity towards cloned human muscarinic acetylcholine receptor M5 stably expressed in CHO-K1 cells using [3H]N-methylscopolamine
T4 sequence (P08912 whole entry): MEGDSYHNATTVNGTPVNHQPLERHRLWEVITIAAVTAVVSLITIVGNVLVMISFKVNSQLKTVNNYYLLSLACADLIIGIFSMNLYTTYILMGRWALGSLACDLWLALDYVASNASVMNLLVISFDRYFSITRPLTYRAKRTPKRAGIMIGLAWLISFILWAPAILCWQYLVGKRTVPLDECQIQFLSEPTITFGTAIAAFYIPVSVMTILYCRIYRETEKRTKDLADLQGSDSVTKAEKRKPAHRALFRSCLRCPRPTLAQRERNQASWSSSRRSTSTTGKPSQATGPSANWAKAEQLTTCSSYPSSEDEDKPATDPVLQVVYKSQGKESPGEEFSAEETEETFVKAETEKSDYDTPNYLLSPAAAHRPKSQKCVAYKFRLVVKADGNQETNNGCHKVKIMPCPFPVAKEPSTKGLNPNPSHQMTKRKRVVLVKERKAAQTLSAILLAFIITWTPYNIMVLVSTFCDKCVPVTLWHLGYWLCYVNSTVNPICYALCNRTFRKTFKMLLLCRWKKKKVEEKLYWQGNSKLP

[6] = biological target: Muscarinic acetylcholine receptor M3 (Homo sapiens, UniProt P20309); experiment: Binding affinity towards cloned human muscarinic acetylcholine receptor M3 stably expressed in CHO-K1 cells using [3H]N-methylscopolamine
Sequence of Muscarinic acetylcholine receptor M3 (P20309 whole entry): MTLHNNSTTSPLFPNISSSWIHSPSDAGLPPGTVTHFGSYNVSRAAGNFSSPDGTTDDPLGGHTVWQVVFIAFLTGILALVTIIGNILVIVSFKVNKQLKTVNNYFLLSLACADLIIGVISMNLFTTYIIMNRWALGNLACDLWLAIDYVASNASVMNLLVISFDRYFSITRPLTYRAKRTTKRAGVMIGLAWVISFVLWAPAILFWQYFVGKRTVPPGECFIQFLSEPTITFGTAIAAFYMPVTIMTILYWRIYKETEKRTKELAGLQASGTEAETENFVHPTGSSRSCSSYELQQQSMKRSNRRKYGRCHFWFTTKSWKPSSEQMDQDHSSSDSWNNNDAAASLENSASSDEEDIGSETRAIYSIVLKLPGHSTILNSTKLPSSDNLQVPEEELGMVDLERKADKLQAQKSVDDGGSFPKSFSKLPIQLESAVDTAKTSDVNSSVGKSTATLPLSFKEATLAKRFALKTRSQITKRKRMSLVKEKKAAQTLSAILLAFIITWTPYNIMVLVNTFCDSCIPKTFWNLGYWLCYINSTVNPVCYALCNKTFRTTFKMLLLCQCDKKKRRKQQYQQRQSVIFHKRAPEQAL

Sequence of Histamine H1 receptor (P35367 whole entry): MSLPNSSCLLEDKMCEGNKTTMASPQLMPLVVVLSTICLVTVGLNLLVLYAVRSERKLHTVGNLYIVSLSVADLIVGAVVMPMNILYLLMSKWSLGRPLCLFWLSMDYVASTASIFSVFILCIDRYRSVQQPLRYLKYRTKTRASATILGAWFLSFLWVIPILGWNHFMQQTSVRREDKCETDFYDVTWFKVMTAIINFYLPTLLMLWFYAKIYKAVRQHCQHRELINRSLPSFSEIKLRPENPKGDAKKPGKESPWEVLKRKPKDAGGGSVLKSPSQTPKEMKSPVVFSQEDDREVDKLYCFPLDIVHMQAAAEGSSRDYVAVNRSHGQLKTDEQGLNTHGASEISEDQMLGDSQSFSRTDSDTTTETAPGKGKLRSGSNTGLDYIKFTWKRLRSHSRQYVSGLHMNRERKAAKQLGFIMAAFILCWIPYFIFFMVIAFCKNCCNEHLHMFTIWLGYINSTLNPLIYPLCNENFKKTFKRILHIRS

- Ki [1]: 0.437 nM
- Ki [2]: 1230 nM
- Ki [3]: 1860 nM
- Ki [4]: 3.89 µM
- Ki [5]: 2690 nM
- Ki [6]: 3.39 µM
SMILES: C[C@H](C1=C(CCN(C)C)Cc2ccccc21)c1ccccn1 [(S)-(+)-DIMETHINDENE]
